# Screens from PubChem.
# RBBP9 inhibitor: inhibitors of human serine hydrolase RBBP9; inhibition, % at 7.94 µM; recombinant RBBP9, FP-Rh probe fluorescence polarization; O75884; 220,000 compounds, 0.2% hits;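 active means inhibition above the campaign mean of all tested compounds plus 3 SD, cut at about 14% in these data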;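 further: plate controls were DMSO wells with RBBP9 for no effect and wells lacking RBBP9 protein for full effect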
# Target sequence (O75884 whole entry, looked up): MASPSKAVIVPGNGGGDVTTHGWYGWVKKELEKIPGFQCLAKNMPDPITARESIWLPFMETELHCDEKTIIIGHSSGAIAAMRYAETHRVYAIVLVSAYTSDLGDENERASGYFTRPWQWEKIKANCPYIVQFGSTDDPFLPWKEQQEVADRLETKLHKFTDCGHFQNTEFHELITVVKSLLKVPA
#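 System: RBBP9 protein | Quantity: 2.5 µM RBBP9 dispensing solution, before mixing | Reagent: FP-Rh probe, 375 nM dispensing solution | Timing: Enzyme-compound preincubation 30 min, then probe labeling 45 min, 25 °C | Measured by: Fluorescence polarization | Read-out: % inhibition | Replication: One well per compound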
# pPAFAH FP inh: pPAFAH (human) enzyme inhibition; recombinant pPAFAH, FP-rhodamine probe fluorescence polarization; inhibition, % at 3.39 µM; 330,000 compounds, 1.5% hits;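 active means inhibition above the mean inhibition across the screen plus 3 SD, cut at about 25% in these data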;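 further: inhibitors block binding of the rhodamine activity-based probe so polarization drops; 0% = enzyme with DMSO and 100% = wells lacking pPAFAH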
# Target sequence (Q13093 whole entry, looked up): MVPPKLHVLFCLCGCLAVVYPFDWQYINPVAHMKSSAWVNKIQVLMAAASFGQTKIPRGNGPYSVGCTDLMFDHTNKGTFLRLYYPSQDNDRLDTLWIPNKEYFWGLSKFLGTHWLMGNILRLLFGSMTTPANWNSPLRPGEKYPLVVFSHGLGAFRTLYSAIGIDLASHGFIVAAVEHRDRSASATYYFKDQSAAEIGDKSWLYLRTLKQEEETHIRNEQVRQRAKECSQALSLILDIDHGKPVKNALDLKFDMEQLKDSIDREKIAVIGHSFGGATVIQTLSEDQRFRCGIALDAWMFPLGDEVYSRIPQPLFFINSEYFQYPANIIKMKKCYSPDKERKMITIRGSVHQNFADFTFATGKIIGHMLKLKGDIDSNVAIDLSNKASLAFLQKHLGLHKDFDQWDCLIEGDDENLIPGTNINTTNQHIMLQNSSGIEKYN
# PAFAH1B3 inh: PAFAH1B3 (human) inhibition; recombinant PAFAH1B3, FP-rhodamine probe, fluorescence polarization; inhibition, % at 3.39 µM; 340,000 compounds, 0.28% hits; AID 492972;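 active means inhibition above the screen-wide average of all tested compounds plus 3 SD, cut at about 25% in these data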;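 further: 0% = enzyme with DMSO only and 100% = wells lacking PAFAH1B3 protein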
# PAFAH1B2 FP inh: PAFAH1B2 (human) inhibition | P68402 | 340,000 compounds, 1.2% hits | inhibition, % at 3.39 µM | recombinant PAFAH1B2, FP-rhodamine activity probe, fluorescence polarization | AID 492953;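 active means inhibition above the mean of all tested compounds plus 3 SD, cut at about 24% in these data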;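 further: 0% = enzyme with DMSO and 100% = wells lacking PAFAH1B2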
# PAFAH2 FP inh: PAFAH2 (human) inhibition; recombinant PAFAH2, FP-rhodamine activity probe, fluorescence polarization; Q99487; inhibition, % at 3.39 µM; 340,000 compounds, 0.99% hits; AID 492956;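 active means inhibition above the mean over all tested compounds plus 3 SD, cut at about 30% in these data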;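 further: inhibitors block probe labeling of enzyme so polarization drops; 0% = enzyme with DMSO and 100% = wells lacking PAFAH2 protein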
# pPAFAH FP conf: confirmation of human plasma PAF acetylhydrolase (pPAFAH) inhibitors. shares compounds with pPAFAH FP inh. recombinant pPAFAH, FP-Rh probe fluorescence polarization. inhibition, % at 3.39 µM. 2,300 compounds, 72% hits. AID 463230;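 active means mean inhibition of the triplicate above the hit cutoff set for the earlier primary screen, cut at about 25% in these data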;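 further: 0% = enzyme with DMSO and 100% = wells lacking pPAFAH enzyme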
# Active calls of the source: *; nt = no result given; ! = not active in a repeat. An excerpt weighted towards active compounds, which were near 2.7% of everything screened.
SMILES,RBBP9 inhibitor,pPAFAH FP inh,PAFAH1B3 inh,PAFAH1B2 FP inh,PAFAH2 FP inh,pPAFAH FP conf
O=C(NNC(=S)Nc1ccc(Cl)c(Cl)c1)c1ccccn1,-6,37*,15,20,9,51*
CCc1ccc(NC(=O)CNCc2ccc(OC)c(OC)c2)cc1,nt,5,1,9,-1,nt
CN(c1ccc(OCC(=O)OCC(=O)Nc2ccccc2)cc1)S(=O)(=O)c1ccc(F)cc1,-1,7,4,2,-8,nt
COc1ccc2sc(-c3ccc(N(C)C)cc3)c(C#Cc3cncn3C)c2c1,nt,42*,19,12,6,38*
CCn1c2ccccc2c2cc(NC(=O)c3ccc(Br)o3)ccc21,5,42*,3,0,7,17
Cc1ccc(S(=O)(=O)N2CCN(C(=O)COC(=O)c3ccccn3)CC2)c(C)c1,nt,44*,4,3,4,0
COc1ccc(C2Nc3cccc4cccc(c34)N2)cc1Br,nt,11,16,8,-8,nt
CC(=O)N1CCN(Cc2nc3cc(NC(=O)COc4ccccc4)ccc3n2C)CC1,-3,-3,6,4,0,nt
CCCc1nnc(NC(=O)C2CCN(C(=O)c3ccco3)CC2)s1,nt,7,3,-2,-10,nt
COc1cccc(OCc2cc(/C=N/Nc3ccc(C(=O)O)cc3)ccc2OC)c1,-4,39*,-1,0,15,65*
C/C(CC(=O)N1CCN(C=O)CC1)=N\NC(=O)c1cc2ccccc2cc1O,-9,54*,13,5,8,9
C/C(=N/NC(=O)CN1CCN(Cc2ccccc2Cl)CC1)c1ccco1,11,7,-3,0,0,nt
Cc1ccc2c(c1)[nH]c1c(=O)n(Cc3ccco3)cnc12,-5,4,-7,3,0,nt
CC(=O)COc1ccc2c3c(c(=O)oc2c1C)CCCCC3,-10,15,-1,-1,-6,nt
O=c1[nH]c(-c2ccco2)nc2sc3c(c12)CCCC3,-3,8,-5,5,3,nt
C=Cc1c(C)c2cc3[nH]c(cc4nc(cc5nc(cc1[nH]2)C(C)=C5CCC(=O)O)C(CCC(=O)O)=C4C)c(C)c3C=C,nt,97*,40*!,0,60*!,51*
Cc1ccc(S(=O)(=O)N2CCC(C(=O)OCC(=O)N(Cc3ccccc3)C(C)(C)C)CC2)cc1C,nt,3,-2,2,-4,nt
Cc1noc(C)c1NC(=O)N(C)C[C@H]1Oc2ccc(NC(=O)CCN3CCOCC3)cc2C(=O)N([C@H](C)CO)C[C@@H]1C,nt,7,6,7,-4,nt
O=c1c(-c2ccc([N+](=O)[O-])cc2)coc2c(O)c(O)ccc12,-3,54*,17,9,24,78*
COc1cccc(/C=C2/Sc3ccc(C(=O)NCCN4CCCCCC4)cc3NC2=O)c1,nt,37*,-2,4,-5,44*
CCOC(=O)C1Nc2ccc(C(=O)O)cc2C2C=CCC12 (stereo not given),nt,40*,49*,24,18,7
CCCCOc1ccc(-c2cc(C(=O)NNC(=S)NCC)c3ccccc3n2)cc1,-4,42*,12,1,0,51*
CCOc1ccc(NS(=O)(=O)c2ccc(C(=O)NCC(c3ccc(OC)cc3)N3CCCC3)cc2)cc1 (stereo not given),nt,49*,3,2,8,41*
CC[C@@H]1C=C(C(=O)O)[C@H](c2ccc(C)cc2)N1S(=O)(=O)c1ccc(C)cc1,nt,2,7,8,1,nt
O=C(COC(=O)c1ccc2[nH]c3c(c2c1)CCCC3)Nc1ccccc1,6,43*,-2,3,77*,41*
SMILES,RBBP9 inhibitor,pPAFAH FP inh,PAFAH1B3 inh,PAFAH1B2 FP inh,PAFAH2 FP inh,pPAFAH FP conf
COc1ccc(S(=O)(=O)N2CCN(C(=O)c3cc4c(s3)CCC4)CC2)cc1,nt,43*,13,6,25,34*
CCCOc1ccc(C(C)=O)cc1CSc1nc(O)cc(=O)[nH]1,-2,35*,3,3,6,11
Cc1oc2c(O)c(O)ccc2c(=O)c1-c1cnn(-c2ccccc2)c1,-21,51*,6,1,33*,60*
O=C(CBr)Nc1c2c(nn1-c1ccccc1)CSC2,nt,4,7,0,2,nt
CCn1c(SCC(=O)c2ccc(O)c(O)c2)nnc1-c1ccc(C)cc1,-4,43*,14,3,45*,72*
Cc1ccc(NC(=O)c2ccc(Nc3c([N+](=O)[O-])cc([N+](=O)[O-])cc3[N+](=O)[O-])cc2)cc1,-5,52*,27*,14,9,51*
CCc1ccc(OC(C)C(=O)Nc2ccccc2C(=O)N2CCOCC2)cc1 (stereo not given),nt,0,2,1,3,nt
O=S(=O)(Nc1nc2ccccc2nc1Nc1ccc2c(c1)OCCO2)c1cccs1,-6,49*,2,11,14,49*
COc1cc(C(=O)O/N=C(\N)Cc2ccc([N+](=O)[O-])cc2)cc(OC)c1OC,-6,8,nt,nt,nt,nt
CN1C(=O)NC(c2ccccc2[N+](=O)[O-])C2=C1CCCC2=O (stereo not given),nt,72*,58*,49*,67*,17
CNC(=S)NNC(=O)CSCc1c(Cl)cccc1Cl,4,8,nt,nt,nt,nt
O=C(Oc1ccc(OC(=O)C2CCC2)cc1)C1CCC1,4,42*,1,3,3,-3
CC(=NNC(=O)CSc1nc2ccccc2o1)c1ccco1,nt,-3,2,-1,7,nt
COc1ccc(NC(=O)N2CCCc3cc(C)ccc32)c(OC)c1,nt,5,7,5,0,nt
Cc1ccnc(NC(=O)COc2c(C)cc(C)cc2[N+](=O)[O-])c1,-6,-5,10,4,5,nt
O=C(CNC(=O)c1ccncc1)N/N=C/c1cc(Br)ccc1O,-13,0,11,8,3,nt
O=[N+]([O-])c1ccc(N/N=C/c2cccc(O)c2O)cc1,nt,60*,31*,11,5,56*
Cc1cccc(N2CCN(C(=O)c3ccccc3SCC(=O)N3CCCC3)CC2)c1C,nt,6,12,-3,-1,nt
O=C(COC(=O)c1ccc(F)cc1Cl)NC1CCS(=O)(=O)C1 (stereo not given),nt,0,11,5,-6,nt
CS(=O)(=O)N(CC(=O)NCCSc1ccccc1)c1ccc2c(c1)OCO2,-2,5,4,4,6,nt
